This note sets out measurements from ChEMBL document CHEMBL5149984, “Discovery of HN37 as a Potent and Chemically Stable Antiepileptic Drug Candidate” (J Med Chem, 2021).

What is called Cmax is the highest concentration seen after dosing. As a reminder, the Tmax is the time at which the peak concentration occurs. The term AUC(0-t) denotes the area under the concentration-time curve up to a stated or last time point. A lower AUC(0-t) goes with low exposure. For orientation: half-life means how long it takes for the measured level to halve. The inhibition is the percentage by which the read-out fell short of the control. Broadly, the IC50 is the concentration at which inhibition is half-maximal.

Data set [1] addresses T1, Potassium voltage-gated channel subfamily KQT member 1 (Homo sapiens, UniProt P51787).
T1 sequence (P51787 whole entry): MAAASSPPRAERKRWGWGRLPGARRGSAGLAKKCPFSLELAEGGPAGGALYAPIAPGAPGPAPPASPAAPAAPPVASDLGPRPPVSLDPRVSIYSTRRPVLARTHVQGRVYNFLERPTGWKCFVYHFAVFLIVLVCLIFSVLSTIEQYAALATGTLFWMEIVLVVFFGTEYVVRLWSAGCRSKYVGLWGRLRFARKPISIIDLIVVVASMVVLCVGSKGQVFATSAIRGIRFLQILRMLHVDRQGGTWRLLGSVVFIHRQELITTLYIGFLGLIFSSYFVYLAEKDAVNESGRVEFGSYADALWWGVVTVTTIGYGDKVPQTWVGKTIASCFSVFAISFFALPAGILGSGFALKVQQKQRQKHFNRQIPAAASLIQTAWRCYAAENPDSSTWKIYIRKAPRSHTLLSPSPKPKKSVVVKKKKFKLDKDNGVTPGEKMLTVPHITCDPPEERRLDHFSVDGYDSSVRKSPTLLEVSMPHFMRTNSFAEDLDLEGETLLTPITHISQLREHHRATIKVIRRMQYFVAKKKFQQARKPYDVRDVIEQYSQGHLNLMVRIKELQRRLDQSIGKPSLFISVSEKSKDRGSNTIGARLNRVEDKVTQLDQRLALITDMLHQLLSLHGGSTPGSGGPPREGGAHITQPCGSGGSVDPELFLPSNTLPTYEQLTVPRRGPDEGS
The data set can be described thus: Agonist activity at human KCNQ1 channel expressed in CHO cells assessed as shift of half voltage of maximal activation at 10 uM by patch clamp method. The class given is cell-based. In a few lines:
(§1)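 Whole-cell patch clamp at room temperature on CHO cells (DMEM/F12, 10% FBS) transiently co-transfected with EGFP and hKCNQ1, rKCNQ2, rKCNQ3 A278T, hKCNQ4 or hKCNQ5; KCNQ2/3 at 1:1 cDNA ratio. Pipette solution 145 mM KCl, 5 mM MgATP, pH 7.3; bath 140 mM NaCl, 5 mM KCl, pH 7.4, under perfusion. V1/2 from Boltzmann fits; I/I0 is current amplitude with versus without compound; n = 4−6.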

In data set [2] the target is Potassium voltage-gated channel subfamily KQT member 5 (Homo sapiens) (UniProt Q9NR82). The data set can be described thus: Agonist activity at human KCNQ5 channel expressed in CHO cells assessed as amplitude change of outward current at 10 uM by patch clamp method. Conditions: filed as agonist. The data set is classed as cell-based. Put shortly: as §1
In general terms: The patch-clamp technique gives a direct electrical read-out from membranes.

The nature of data set [3]: Cmax in Kunming mouse plasma at 5 mg/kg, po measured upto 24 hrs by LC-MS/MS method. The class given is ADME, organism-based. On the set-up: dose 5 mg/kg, time < 24 hrs, route po. In a few lines:
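KM male mice (18−24 g), fasted 12 h before and 2 h after dosing. HN37 given orally at 5 mg/kg in 5% DMSO/5% Tween 80/90% saline, or iv at 2 mg/kg after dilution in saline with 1% Tween 80; n = 3 per time point. Blood sampled 0.25–24 h (from 0.083 h after iv); whole brain taken after oral dosing. Plasma and brain extracted with acetonitrile, quantified by LC−MS/MS; AUC0−t by trapezoidal method.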

Data set [4] is described as follows: Tmax in Sprague-Dawley rat brain at 6 mg/kg, po measured upto 24 hrs by LC-MS/MS method. The data set is classed as ADME, organism-based. Put shortly:
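Male SD rats (180–220 g) dosed orally at 2, 6 and 20 mg/kg, handled like the mice: fasting, 5% DMSO/5% Tween 80/saline vehicle, acetonitrile extraction, LC-MS/MS of plasma. In a separate set at 6 mg/kg p.o., blood and brain were sampled together.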

Data set [5] is described as follows: AUC(0 to t) in Sprague-Dawley rat brain at 6 mg/kg, po measured upto 24 hrs by LC-MS/MS method. The class given is ADME, organism-based. The arrangement: dose 6 mg/kg, time < 24 hrs, route po. In a few lines: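 Separate experiment in male SD rats given 6 mg/kg orally; blood and brain concentrations measured concurrently. Samples extracted with acetonitrile (brain homogenized in 10 volumes acetonitrile and sonicated) and analysed by LC−MS/MS; AUC0−t by trapezoidal method.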

The nature of data set [6]: Metabolic stability in mouse liver microsomes assessed as half life. The data set is classed as ADME, Microsome. A general note: Liver microsomes are a subcellular fraction often used to study metabolism.
A further data set has as its target CYP2C9 (Homo sapiens, UniProt P11712). Nature of the data set: Inhibition of human liver microsome CYP2C9 at 0.10 to 50 uM preincubated with NADPH for 0.5 hrs followed by substrate addition by LC-MS/MS method relative to control. The class given is ADME. Conditions: liver microsomes, dose 0.1-50 µM.
The next data set has as its target Cytochrome P450 1A2 (Homo sapiens, UniProt P05177). The data set can be described thus: Time dependent inhibition of human liver microsome CYP1A2 preincubated for 0.5 hrs in presence of NADPH followed by substrate addition by LC-MS/MS method. The class given is ADME, microsomes. Put shortly:
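Human liver microsomes preincubated 0.5 h with 0.10–50 μM test compound, with or without NADPH, then CYP-specific probe substrate added and incubation continued. Metabolite measured by LC-MS/MS; % activity remaining relative to no-compound control; IC50 fitted by Probit model. For CYP3A4, midazolam 1′-hydroxylation and testosterone 6β-hydroxylation were read separately.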

For data set [7], the target named is Potassium voltage-gated channel subfamily KQT member 2/member 3 (Rattus norvegicus) (UniProt O88943+O88944). Nature of the data set: Potency index, ratio of retigabine EC50 to test compound EC50 for agonist activity at rat KCNQ2/3 channel expressed in CHO cells by patch clamp method. The class given is cell-based.
The nature of data set [8]: Drug concentration in Kunming mouse brain at 5 mg/kg. The class given is ADME, organism-based. The conditions noted are these: in vivo, read-out: Ct. In a few lines:
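Male KM mice (18−24 g) fasted 12 h before and 2 h after dosing, given 5 mg/kg orally in 5% DMSO/5% Tween 80/90% normal saline (n = 3 per time point). Aortic blood taken at 0.25–24 h and whole brain collected. Acetonitrile extraction with internal standard, then LC−MS/MS. Bioavailability calculated against the 2 mg/kg i.v. arm.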

Cytochrome P450 1A2, sequence (P05177 whole entry): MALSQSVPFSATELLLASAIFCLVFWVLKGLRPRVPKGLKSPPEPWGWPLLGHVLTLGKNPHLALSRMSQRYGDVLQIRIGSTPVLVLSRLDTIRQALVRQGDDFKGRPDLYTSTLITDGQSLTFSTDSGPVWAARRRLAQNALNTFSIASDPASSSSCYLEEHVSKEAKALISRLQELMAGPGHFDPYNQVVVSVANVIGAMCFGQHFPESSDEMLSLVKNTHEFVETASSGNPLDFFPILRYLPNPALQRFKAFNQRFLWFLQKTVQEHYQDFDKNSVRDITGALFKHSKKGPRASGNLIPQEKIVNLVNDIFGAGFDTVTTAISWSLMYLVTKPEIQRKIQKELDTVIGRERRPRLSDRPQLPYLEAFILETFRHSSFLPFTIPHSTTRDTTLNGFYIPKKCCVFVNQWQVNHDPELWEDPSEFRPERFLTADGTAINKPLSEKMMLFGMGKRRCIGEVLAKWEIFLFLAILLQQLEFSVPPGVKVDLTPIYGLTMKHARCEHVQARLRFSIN
CYP2C9, sequence (P11712 whole entry): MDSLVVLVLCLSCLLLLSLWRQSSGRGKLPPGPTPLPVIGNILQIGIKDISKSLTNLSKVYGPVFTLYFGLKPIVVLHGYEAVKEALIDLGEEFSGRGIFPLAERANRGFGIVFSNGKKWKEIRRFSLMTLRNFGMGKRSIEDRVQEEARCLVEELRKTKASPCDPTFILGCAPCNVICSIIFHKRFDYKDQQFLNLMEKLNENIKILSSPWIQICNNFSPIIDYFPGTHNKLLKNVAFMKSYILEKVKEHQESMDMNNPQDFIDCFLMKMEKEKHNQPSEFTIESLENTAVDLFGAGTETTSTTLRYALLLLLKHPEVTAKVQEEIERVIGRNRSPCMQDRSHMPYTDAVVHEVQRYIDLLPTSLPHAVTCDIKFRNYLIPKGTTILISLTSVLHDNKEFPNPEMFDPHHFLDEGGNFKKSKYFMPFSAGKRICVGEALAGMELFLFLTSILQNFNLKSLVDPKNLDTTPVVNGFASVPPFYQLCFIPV
Potassium voltage-gated channel subfamily KQT member 5 (Homo sapiens), sequence (Q9NR82 whole entry): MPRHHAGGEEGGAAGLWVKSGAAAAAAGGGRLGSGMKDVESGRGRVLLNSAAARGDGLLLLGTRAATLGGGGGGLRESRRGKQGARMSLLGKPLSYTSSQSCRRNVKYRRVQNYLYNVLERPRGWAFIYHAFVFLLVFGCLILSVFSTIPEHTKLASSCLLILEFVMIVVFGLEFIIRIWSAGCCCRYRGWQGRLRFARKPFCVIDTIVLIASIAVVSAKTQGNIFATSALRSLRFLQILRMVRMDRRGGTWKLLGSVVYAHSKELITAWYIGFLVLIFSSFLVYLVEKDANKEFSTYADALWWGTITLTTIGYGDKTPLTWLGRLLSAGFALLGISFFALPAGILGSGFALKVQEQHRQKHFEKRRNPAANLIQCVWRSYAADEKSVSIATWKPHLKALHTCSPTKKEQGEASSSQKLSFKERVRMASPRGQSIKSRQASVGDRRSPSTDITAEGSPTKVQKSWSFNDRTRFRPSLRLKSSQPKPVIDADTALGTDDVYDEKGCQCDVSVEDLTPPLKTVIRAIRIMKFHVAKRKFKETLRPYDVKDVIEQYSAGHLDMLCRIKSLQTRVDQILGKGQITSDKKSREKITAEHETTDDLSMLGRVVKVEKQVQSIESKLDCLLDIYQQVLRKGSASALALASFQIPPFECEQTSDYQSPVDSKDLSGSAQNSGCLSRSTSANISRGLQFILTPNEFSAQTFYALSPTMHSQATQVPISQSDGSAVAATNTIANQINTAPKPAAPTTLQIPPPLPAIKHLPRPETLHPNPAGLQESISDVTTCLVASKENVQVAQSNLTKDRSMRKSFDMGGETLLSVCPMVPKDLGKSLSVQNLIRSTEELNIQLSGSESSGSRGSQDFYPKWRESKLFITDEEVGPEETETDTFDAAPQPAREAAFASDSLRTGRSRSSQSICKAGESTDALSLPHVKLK

With `CCOC(=O)Nc1ccc(NCc2ccc(F)cc2)cc1N` [EZOGABINE], the values for the Activity in data set [1] and in [2] were -8.03 mV and 3.04, respectively.
In [3], `C#CCN(Cc1ccc(F)cc1)c1cc(C)c(NC(=O)OC)c(C)c1` registered a maximum concentration (Cmax) of 134 ng/mL. Also, the Tmax in data set [4] is 15 min. In data set [5], this compound had an AUC(0-t) at 24 h of 1520 ng·h/mL. The half-life in data set [6] is 12.5 min. The inhibition at 0.5 h, up to 50 µM against CYP2C9 is below 25%. For the same compound, the IC50 on Cytochrome P450 1A2 is 2530 nM. Moreover, in [7], the Ratio EC50 worked out at 125. Also, the concentration in data set [8] is 120 nM.
